For series [1], the target named is T1, Amine oxidase [flavin-containing] A (Homo sapiens, UniProt P21397).
T1 sequence (P21397 whole entry): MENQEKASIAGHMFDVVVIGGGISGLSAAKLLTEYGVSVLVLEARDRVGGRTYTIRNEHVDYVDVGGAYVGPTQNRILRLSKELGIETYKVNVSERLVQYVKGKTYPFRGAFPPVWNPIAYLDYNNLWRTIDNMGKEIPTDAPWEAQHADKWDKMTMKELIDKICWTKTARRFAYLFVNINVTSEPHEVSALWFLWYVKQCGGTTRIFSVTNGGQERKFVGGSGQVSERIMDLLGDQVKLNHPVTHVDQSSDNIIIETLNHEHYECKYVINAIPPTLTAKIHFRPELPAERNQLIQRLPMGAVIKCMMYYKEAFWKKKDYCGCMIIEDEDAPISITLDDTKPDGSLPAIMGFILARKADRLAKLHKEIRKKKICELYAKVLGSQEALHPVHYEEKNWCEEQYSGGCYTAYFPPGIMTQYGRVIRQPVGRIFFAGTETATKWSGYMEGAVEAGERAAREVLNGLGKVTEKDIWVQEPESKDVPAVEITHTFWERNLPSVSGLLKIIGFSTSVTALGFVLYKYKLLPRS
Kind of series: Inhibition of recombinant human MAO-A using kynuramine as substrate after 20 mins by fluorescence spectrophotometric analysis. The essentials:
(§1)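 Recombinant human enzyme incubated with kynuramine and test inhibitor at 37 °C for 20 min; stopped with 2 N NaOH. The 4-hydroxyquinoline product is read at endpoint by fluorescence in alkaline medium. Inhibitor-free controls run each time.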

Series [2] deals with T2, Amine oxidase [flavin-containing] B (Homo sapiens, UniProt P27338).
T2 sequence (P27338 whole entry): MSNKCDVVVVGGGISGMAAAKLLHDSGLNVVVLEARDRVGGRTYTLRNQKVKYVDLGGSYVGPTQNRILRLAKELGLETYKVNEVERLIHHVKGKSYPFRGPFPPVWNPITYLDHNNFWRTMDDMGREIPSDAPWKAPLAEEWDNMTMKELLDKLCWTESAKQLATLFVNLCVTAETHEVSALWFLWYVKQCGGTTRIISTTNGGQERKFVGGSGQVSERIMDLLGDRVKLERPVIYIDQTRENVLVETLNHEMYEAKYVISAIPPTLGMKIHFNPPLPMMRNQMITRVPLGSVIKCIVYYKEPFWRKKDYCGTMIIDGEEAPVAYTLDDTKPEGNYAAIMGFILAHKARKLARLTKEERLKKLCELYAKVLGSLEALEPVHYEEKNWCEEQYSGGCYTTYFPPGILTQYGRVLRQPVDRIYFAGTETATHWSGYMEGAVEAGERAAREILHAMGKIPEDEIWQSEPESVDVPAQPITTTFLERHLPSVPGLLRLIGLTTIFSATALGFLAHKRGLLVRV
Kind of series: Inhibition of recombinant human MAO-B using kynuramine as substrate after 20 mins by fluorescence spectrophotometric analysis. In short, it runs like this: as §1

For another series, the species on record is Homo sapiens. Kind of series: Selectivity index, ratio of IC50 for recombinant human MAO-A to IC50 for recombinant human MAO-B. The essentials: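 Ratio of IC50 for MAO-A to IC50 for MAO-B. Both are from the kynuramine fluorescence assay with recombinant human enzymes (37 °C, 20 min, endpoint 4-hydroxyquinoline).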
Series [3] deals with T3, Amine oxidase [flavin-containing] B (Rattus norvegicus, UniProt P19643).
T3 sequence (P19643 whole entry): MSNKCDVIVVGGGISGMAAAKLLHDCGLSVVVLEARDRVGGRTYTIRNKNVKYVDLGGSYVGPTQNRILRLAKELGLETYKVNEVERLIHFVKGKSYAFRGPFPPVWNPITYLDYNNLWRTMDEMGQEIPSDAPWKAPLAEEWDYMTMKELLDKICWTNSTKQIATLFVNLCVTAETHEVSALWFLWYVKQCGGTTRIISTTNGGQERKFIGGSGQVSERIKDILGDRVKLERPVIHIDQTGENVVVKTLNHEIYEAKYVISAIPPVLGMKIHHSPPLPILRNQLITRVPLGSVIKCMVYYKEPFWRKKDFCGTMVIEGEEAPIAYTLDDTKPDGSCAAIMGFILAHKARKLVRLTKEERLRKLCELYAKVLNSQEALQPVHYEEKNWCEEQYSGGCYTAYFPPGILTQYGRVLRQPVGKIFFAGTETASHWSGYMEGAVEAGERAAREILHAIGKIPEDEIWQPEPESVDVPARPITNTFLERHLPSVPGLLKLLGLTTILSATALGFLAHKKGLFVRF
Kind of series: Inhibition of Sprague-Dawley rat brain mitochondrial MAO-B using DMAPEA as substrate by HPLC analysis.

For series [4], the target named is T1, Amine oxidase [flavin-containing] A. Kind of series: Reversible inhibition of recombinant human MAO-A assessed as residual activity pre-incubated at 4 times IC50 for 15 mins followed by dialysis for 24 hrs and subsequent kynuramine addition measured after 20 mins by fluorescence spectrophotometric analysis relative to untreated control.
Series [5] has the same target. Briefly: Reversible inhibition of recombinant human MAO-A assessed as residual activity pre-incubated at 4 times IC50 for 15 mins followed by kynuramine addition measured after 20 mins by fluorescence spectrophotometric analysis relative to untreated control. The essentials: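 Undialysed comparison: MAO-A is pre-incubated 15 min with inhibitor at 4 × IC50 without dialysis. Residual activity is measured after kynuramine addition as in the IC50 assay (37 °C, 20 min, 2 N NaOH stop, fluorescence of 4-hydroxyquinoline). It is expressed relative to the inhibitor-free control.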

Series [6] addresses T4, Amine oxidase [flavin-containing] A (Rattus norvegicus, UniProt P21396).
T4 sequence (P21396 whole entry): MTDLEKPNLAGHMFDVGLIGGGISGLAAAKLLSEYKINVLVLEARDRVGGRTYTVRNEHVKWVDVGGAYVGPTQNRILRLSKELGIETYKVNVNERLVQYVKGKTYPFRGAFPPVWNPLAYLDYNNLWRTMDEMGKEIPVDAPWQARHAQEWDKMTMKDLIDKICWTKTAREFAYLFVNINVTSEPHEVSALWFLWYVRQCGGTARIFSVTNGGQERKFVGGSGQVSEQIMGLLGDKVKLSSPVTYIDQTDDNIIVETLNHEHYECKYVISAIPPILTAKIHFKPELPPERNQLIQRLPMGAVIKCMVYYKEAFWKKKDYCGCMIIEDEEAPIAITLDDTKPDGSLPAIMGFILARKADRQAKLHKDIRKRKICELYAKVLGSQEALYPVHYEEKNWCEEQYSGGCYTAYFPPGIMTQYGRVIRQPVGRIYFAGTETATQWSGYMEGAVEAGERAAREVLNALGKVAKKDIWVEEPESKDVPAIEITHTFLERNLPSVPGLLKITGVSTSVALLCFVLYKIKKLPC
Briefly: Inhibition of Wistar rat liver mitochondrial MAO-A using […] as substrate after 1 hr by spectrophotometric analysis.

For series [7], the target named is T1, Amine oxidase [flavin-containing] A. Kind of series: Irreversible inhibition of recombinant human MAO-A assessed as residual activity pre-incubated at 4 times IC50 for 15 mins followed by dialysis for 24 hrs and subsequent kynuramine addition measured after 20 mins by fluorescence spectrophotometric analysis relative to untreated control.

SMILES strings stand for the structures.

What is called IC50 is the concentration at which inhibition is half-maximal. Take `O=C1/C(=C/c2ccccc2)Cc2ccc(O)cc21`: the half-inhibitory concentration (IC50) is 440 nM in series [1] and 2420 nM in series [2]. The Ratio IC50 in the series listed under Homo sapiens was found to be 0.2.

For the compound `N#Cc1cccc(/C=C2\Cc3cc(O)ccc3C2=O)c1`, the IC50 in series [1] amounted to 444 nM; in series [2] it was 130 nM. In the series listed under Homo sapiens, the Ratio IC50 came to 3.4.

In series [3], `COc1ccc2c(c1)C(=O)/C(=C/c1ccccc1OC)O2` showed an IC50 of 11600 nM.

With `O=C1/C(=C/c2ccc(Cl)c(Cl)c2)Cc2cc(O)ccc21`, the IC50 in series [1] was found to be 235 nM; in series [2], 14 nM. For the same compound, the Ratio IC50 in the series filed under Homo sapiens came out at 17.

With `O=C1/C(=C/c2ccc(Cl)cc2)Cc2cc(O)ccc21`, the 50% inhibitory concentration (IC50) in series [1] worked out at 741 nM; in series [2] it was 13 nM. Also, the Ratio IC50 in the series filed under Homo sapiens was found to be 57.

Take `COc1ccc2c(c1)C/C(=C\c1ccccc1)C2=O`: in series [2], the IC50 came to 9.2 nM. Also, the Ratio IC50 in the series filed under Homo sapiens is > 10900.

Consider `N#Cc1ccc(/C=C2\Cc3cc(O)ccc3C2=O)cc1`, for which the values for the IC50 in series [1] and in series [2] were 2080 nM and 316 nM, respectively. Moreover, the Ratio IC50 in the series filed under Homo sapiens was found to be 6.6.

Take `COc1cccc(/C=C2\Cc3cc(O)ccc3C2=O)c1`: the half-maximal inhibitory concentration (IC50) in series [1] is 1190 nM; in series [2], 471 nM. Further, in the series listed under Homo sapiens, the Ratio IC50 amounted to 2.5.

Take `CN(C)c1ccc(/C=C2\Cc3cc(O)ccc3C2=O)cc1`: the IC50 in series [1] was 1720 nM; in series [2] it was 768 nM. Also, in the series listed under Homo sapiens, the Ratio IC50 amounted to 2.2.

Turning to `O=C1/C(=C/c2cccc(O)c2)Cc2cc(O)ccc21`, the IC50 in series [1] amounted to 1200 nM; in series [2], 966 nM. Further, the Ratio IC50 in the series filed under Homo sapiens worked out at 1.2.

Regarding `O=C1/C(=C/c2cccc(Br)c2)Cc2cc(O)ccc21`, the figures for the IC50 in series [1] and in series [2] were 131 nM and 13 nM, respectively. Also, the Ratio IC50 in the series listed under Homo sapiens stood at 10. Moreover, the Activity in series [4] is 99%; in series [5], 50%.

As for `COc1ccc2c(c1)C/C(=C\c1ccc(N(C)C)cc1)C2=O`, the 50% inhibitory concentration (IC50) in series [1] turned out to be 11500 nM; in series [2], 60 nM. Besides, the Ratio IC50 in the series listed under Homo sapiens turned out to be 192.

Turning to `O=C1/C(=C/c2ccccc2)Cc2cc(O)ccc21`, the IC50 in series [1] was 1940 nM; in series [2], 376 nM. Also, the Ratio IC50 in the series filed under Homo sapiens turned out to be 5.2.

For the compound `O=C1/C(=C/c2cccc(F)c2)Cc2cc(O)ccc21`, the IC50 came to 458 nM in series [1] and 84 nM in series [2]. Further, in the series filed under Homo sapiens, the Ratio IC50 turned out to be 5.5.

As to `O=C1/C(=C/c2ccccc2)Cc2ccccc21`, the IC50 in series [1] worked out at 5430 nM; in series [2], 2570 nM. Also, in the series listed under Homo sapiens, the Ratio IC50 is 2.1.

In the case of `O=C1/C(=C/c2ccc(Br)cc2)Cc2cc(O)ccc21`, the figures for the IC50 in series [1] and in series [2] were 1050 nM and 5.3 nM, respectively. Moreover, the Ratio IC50 in the series listed under Homo sapiens is 198.

`CC(C)c1ccc(/C=C2\Cc3cc(O)ccc3C2=O)cc1`: the half-maximal inhibitory concentration (IC50) was 961 nM in series [1] and 215 nM in series [2]. In the series listed under Homo sapiens, the Ratio IC50 stood at 4.5.

As for `Cc1cccc(/C=C2\Cc3cc(O)ccc3C2=O)c1`, the IC50 turned out to be 860 nM in series [1] and 52 nM in series [2]. The Ratio IC50 in the series filed under Homo sapiens amounted to 17.

With `O=C1/C(=C/c2ccc(F)cc2)Cc2cc(O)ccc21`, the IC50 in series [1] is 679 nM; in series [2] it was 47 nM. In addition, the Ratio IC50 in the series listed under Homo sapiens came to 14.

`O=C1/C(=C/c2cccc(Cl)c2)Cc2cc(O)ccc21`: the IC50 in series [1] came to 157 nM; in series [2] it was 30 nM. Further, the Ratio IC50 in the series filed under Homo sapiens amounted to 5.2.

For the compound `CN(C)c1ccc(/C=C2\Cc3ccccc3C2=O)cc1`, the IC50 in series [1] is 1520 nM; in series [2] it was 31 nM. Further, in the series listed under Homo sapiens, the Ratio IC50 stood at 49.

In series [6], `O=C(/C=C/c1ccc(O)cc1)c1ccc(O)cc1O` [ISOLIQUIRITIGENIN] showed an IC50 of 17300 nM.

Turning to `C#CCN(C)Cc1ccccc1` [PARGYLINE], the Activity in series [7] was 1.7%.

`Cc1ccc(/C=C2\Cc3cc(O)ccc3C2=O)cc1`: the IC50 in series [1] was 3220 nM; in series [2] it was 5.2 nM. Also, in the series listed under Homo sapiens, the Ratio IC50 was 619.

Consider `O=C1/C(=C/c2ccc(O)cc2)Cc2cc(O)ccc21`, for which the IC50 worked out at 1670 nM in series [1] and 2740 nM in series [2]. Moreover, the Ratio IC50 in the series filed under Homo sapiens is 0.6.
